# In ChEMBL document CHEMBL3272033, “Physicochemical and pharmacological studies of some 8-substituted decahydroisoquinolines” (J Med Chem, 1976):
# Key:
# Heart [1] = experiment: Antiarrhythmic activity in Hartley guinea pig atria assessed as change in spontaneous rate at 55.2 uM/l after 5 mins; type: functional, Cavia porcellus
# Method in brief: (§1)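 Spontaneously beating isolated atria held under initial tension; bath fluid changed every 10 min; stabilised about 1 h. Maximum driving rate found with 1-ms square pulses at 50% above threshold voltage, 10 s every 30 s; the frequency just before failure of following is the MDR. Control is the mean of two determinations. Spontaneous rate recorded by tachograph. Values are % change from control at peak response, generally 5–30 min.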
# Heart [2] = experiment: Antiarrhythmic activity in Hartley guinea pig atria assessed as change in maximum driving rate at 55.2 uM/l after 5 mins; type: functional, Cavia porcellus; method in brief: as §1
# Homo sapiens [3] = organism: Homo sapiens; experiment: Drug absorption in buccal cavity in human at pH 5.50 after 5 mins by UV spectrometry; type: ADME, organism-based; settings: in vivo, other, pH 5.5, 5 min
# Method in brief: (§2)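 3 mg compound in 25 ml buffer (0.1 M phosphate pH 5.50 or 7.50; tetraborate pH 9.30) swished in the mouth for 5 min, expelled, and combined with a 10 ml water rinse. Made up to 50 ml; aliquot basified to pH 10 and ether-extracted, then back-extracted into 0.1 N HCl. UV absorbance read at λmax against Beer's law plots; the unrecovered fraction is taken as % absorbed. One to three subjects.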
# Mus musculus [4] = experiment: Toxicity in ip dosed Swiss-Webster albino mouse; type: organism-based; settings: in vivo
# [5] = Therapeutic index, ratio of LD50 for toxicity to ED50 for antiarrhythmic activity in ip dosed Swiss-Webster albino mouse; type: organism-based, Heart; settings: in vivo, read-out: Ratio LD50/ED50
# Homo sapiens [6] = organism: Homo sapiens; experiment: Drug absorption in buccal cavity in human at pH 9.3 after 5 mins by UV spectrometry; type: ADME, organism-based; settings: in vivo, other, pH 9.3, 5 min; method in brief: as §2
# Homo sapiens [7] = organism: Homo sapiens; experiment: Drug absorption in buccal cavity in human at pH 7.50 after 5 mins by UV spectrometry; type: ADME, organism-based; settings: in vivo, other, pH 7.5, 5 min; method in brief: as §2
# Mus musculus [8] = experiment: Antiarrhythmic activity in ip dosed Swiss-Webster albino mouse assessed as prevention of chloroform-induced ventricular fibrillation; type: functional, Heart
# [9] = Dissociation constant, pKa of the compound in 0.01 M potassium hydrogen phthalate; type: physicochemical
# Method in brief: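 pKa by potentiometric titration with 0.01 M potassium hydrogen phthalate in a thermostated vessel, stirred, under nitrogen bubbling, using glass and calomel electrodes. pKa is the mean pH at half-neutralization from four titrations. Endpoints were taken from parallel tangents on either side of the inflection.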
# Heart [10] = experiment: Antiarrhythmic activity in Hartley guinea pig atria assessed as change in maximum driving rate at 73.4 uM/l after 5 mins; type: functional, Cavia porcellus; method in brief: as §1
# Heart [11] = experiment: Antiarrhythmic activity in Hartley guinea pig atria assessed as change in spontaneous rate at 73.4 uM/l after 5 mins; type: functional, Cavia porcellus; method in brief: as §1
# Heart [12] = experiment: Antiarrhythmic activity in Hartley guinea pig atria assessed as change in spontaneous rate at 65.2 uM/l after 5 mins; type: functional, Cavia porcellus; method in brief: as §1
# Heart [13] = experiment: Antiarrhythmic activity in Hartley guinea pig atria assessed as change in maximum driving rate at 65.2 uM/l after 5 mins; type: functional, Cavia porcellus; method in brief: as §1
# Heart [14] = experiment: Antiarrhythmic activity in Hartley guinea pig atria assessed as change in maximum driving rate at 58.6 uM/l after 5 mins; type: functional, Cavia porcellus; method in brief: as §1
# Heart [15] = experiment: Antiarrhythmic activity in Hartley guinea pig atria assessed as change in spontaneous rate at 58.6 uM/l after 5 mins; type: functional, Cavia porcellus; method in brief: as §1
# Heart [16] = experiment: Antiarrhythmic activity in Hartley guinea pig atria assessed as change in maximum driving rate at 66.1 uM/l after 5 mins; type: functional, Cavia porcellus; method in brief: as §1
# Heart [17] = experiment: Antiarrhythmic activity in Hartley guinea pig atria assessed as change in spontaneous rate at 66.1 uM/l after 5 mins; type: functional, Cavia porcellus; method in brief: as §1
# Heart [18] = experiment: Antiarrhythmic activity in Hartley guinea pig atria assessed as change in spontaneous rate at 60.2 uM/l after 5 mins; type: functional, Cavia porcellus; method in brief: as §1
# Heart [19] = experiment: Antiarrhythmic activity in Hartley guinea pig atria assessed as change in maximum driving rate at 60.2 uM/l after 5 mins; type: functional, Cavia porcellus; method in brief: as §1
# Heart [20] = experiment: Antiarrhythmic activity in Hartley guinea pig atria assessed as change in spontaneous rate at 55.0 uM/l after 5 mins; type: functional, Cavia porcellus; method in brief: as §1
# Heart [21] = experiment: Antiarrhythmic activity in Hartley guinea pig atria assessed as change in maximum driving rate at 55.0 uM/l after 5 mins; type: functional, Cavia porcellus; method in brief: as §1
# Homo sapiens [22] = experiment: Toxicity in human assessed as numbness at 5 x 10' -5 M administered topically to buccal cavity measured up to 15 to 20 mins; type: organism-based; settings: in vivo, topical_or_ocular, 50 µM
SMILES,Drug absorption (Homo sapiens [3]),LD50 (Mus musculus [4]),selectivity ratio [5],Drug absorption (Homo sapiens [6]),Drug absorption (Homo sapiens [7]),ED50 (Mus musculus [8]),pKa [9],further results
COc1cc(C(=O)N[C@@H]2CCC[C@@H]3CCN(C)C[C@@H]32)cc(OC)c1OC (mixture of isomers),8.1%,1170,7.3,23.8%,14.2%,160 µmol/kg,9.02,Activity (Heart [1]): -9.8%; Activity (Heart [2]): -7%
CN1CC[C@H]2CCC[C@@H](NC(=O)c3ccccc3)[C@H]2C1 (mixture of isomers),9.3%,1430,5.9,40.6%,16%,242 µmol/kg,9.18,Activity (Heart [10]): -15.1%; Activity (Heart [11]): -7.2%
CN1CC[C@H]2CCC[C@@H](NS(=O)(=O)c3ccccc3)[C@H]2C1 (mixture of isomers),14.9%,1460,5.2,30.4%,17.7%,282 µmol/kg,9.17,–
CN1CC[C@H]2CCC[C@@H](NC(=O)c3ccc(Cl)cc3)[C@@H]2C1 (mixture of isomers),8.2%,952,4.8,54.4%,12.4%,200 µmol/kg,8.83,Activity (Heart [12]): -57.4%; Activity (Heart [13]): -20%
CN1CC[C@H]2CCC[C@@H](NC(=O)c3ccc(Cl)c(Cl)c3)[C@H]2C1 (mixture of isomers),20.1%,712,9.7,60.6%,25.1%,73 µmol/kg,9.05,Activity (Heart [14]): -34.1%; Activity (Heart [15]): -21.7%
C=C[C@H]1C[N@@]2CC[C@H]1C[C@@H]2[C@@H](O)c1ccnc2ccc(OC)cc12 [QUINIDINE],–,533 uM/L,–,–,–,–,–,–
CN1CC[C@H]2CCC[C@@H](NC(=O)c3ccccc3)[C@@H]2C1 (mixture of isomers),11.1%,1450,5.9,42.9%,15.9%,246 µmol/kg,8.99,Activity (Heart [10]): -17.6%; Activity (Heart [11]): -19.3%
COc1ccccc1C(=O)N[C@@H]1CCC[C@@H]2CCN(C)C[C@@H]21 (mixture of isomers),1.2%,847,7.3,35.1%,5.3%,116 µmol/kg,9.11,Activity (Heart [16]): -23.2%; Activity (Heart [17]): -25.5%
CN1CC[C@H]2CCC[C@@H](NC(=O)c3ccc(Cl)cc3)[C@H]2C1 (mixture of isomers),6.7%,909,4.4,43.2%,9.3%,209 µmol/kg,–,Activity (Heart [12]): -13.1%; Activity (Heart [13]): -28.5%
COc1ccc(C(=O)N[C@@H]2CCC[C@@H]3CCN(C)C[C@@H]32)cc1OC (mixture of isomers),7%,1770,8.9,17.6%,10.4%,199 µmol/kg,–,Activity (Heart [18]): -16.9%; Activity (Heart [19]): -9.71%
COc1ccc(C(=O)N[C@@H]2CCC[C@@H]3CCN(C)C[C@H]32)cc1 (mixture of isomers),7.4%,1490,7.6,34.3%,9%,195 µmol/kg,–,Activity (Heart [16]): -19.8%; Activity (Heart [17]): -21.5%
COc1ccc(C(=O)N[C@@H]2CCC[C@@H]3CCN(C)C[C@H]32)cc1OC (mixture of isomers),16.8%,1600,9.8,27.1%,18.9%,164 µmol/kg,8.89,Activity (Heart [18]): -20.2%; Activity (Heart [19]): -13.8%
COc1ccc(C(=O)N[C@@H]2CCC[C@@H]3CCN(C)C[C@@H]32)cc1 (mixture of isomers),4.7%,1560,5.8,30.6%,7%,268 µmol/kg,9.19,Activity (Heart [16]): -15.1%; Activity (Heart [17]): -44.2%
CN1CC[C@H]2CCC[C@@H](NS(=O)(=O)c3ccccc3)[C@@H]2C1 (mixture of isomers),11.9%,1113,3.3,37.1%,20.4%,347 µmol/kg,8.87,–
COc1cc(C(=O)O[C@@H]2CCC[C@@H]3CCN(C)C[C@@H]32)cc(OC)c1OC (mixture of isomers),21.2%,421,2.6,70.7%,38.2%,162 µmol/kg,8.91,Activity (Heart [20]): -53.2%; Activity (Heart [21]): -32.3%; Activity (Homo sapiens [22]): Toxic
COc1ccccc1C(=O)N[C@@H]1CCC[C@@H]2CCN(C)C[C@H]21 (mixture of isomers),5.2%,761,4.3,41.2%,12.8%,175 µmol/kg,8.81,Activity (Heart [16]): -19.8%; Activity (Heart [17]): -25%
